Laboratory results as given in ChEMBL document CHEMBL3124759, “Synthesis, nicotinic acetylcholine receptor binding, and antinociceptive properties of 2'-fluoro-3'-(substituted pyridinyl)-7-deschloroepibatidine analogues” (J Med Chem, 2014).
pEC50, pIC50: −log10 of the molar value.

Key:
[1] = target: Neuronal acetylcholine receptor subunit alpha-7 (Rattus norvegicus) (UniProt Q05941); assay: Antagonist activity at rat alpha7 nAChR expressed in Xenopus laevis oocytes assessed as inhibition of acetylcholine-induced current at 100 uM by two-electrode voltage clamp electrophysiological analysis relative to acetylcholine; type: cell-based
Sequence of Neuronal acetylcholine receptor subunit alpha-7 (Rattus norvegicus) (Q05941 whole entry): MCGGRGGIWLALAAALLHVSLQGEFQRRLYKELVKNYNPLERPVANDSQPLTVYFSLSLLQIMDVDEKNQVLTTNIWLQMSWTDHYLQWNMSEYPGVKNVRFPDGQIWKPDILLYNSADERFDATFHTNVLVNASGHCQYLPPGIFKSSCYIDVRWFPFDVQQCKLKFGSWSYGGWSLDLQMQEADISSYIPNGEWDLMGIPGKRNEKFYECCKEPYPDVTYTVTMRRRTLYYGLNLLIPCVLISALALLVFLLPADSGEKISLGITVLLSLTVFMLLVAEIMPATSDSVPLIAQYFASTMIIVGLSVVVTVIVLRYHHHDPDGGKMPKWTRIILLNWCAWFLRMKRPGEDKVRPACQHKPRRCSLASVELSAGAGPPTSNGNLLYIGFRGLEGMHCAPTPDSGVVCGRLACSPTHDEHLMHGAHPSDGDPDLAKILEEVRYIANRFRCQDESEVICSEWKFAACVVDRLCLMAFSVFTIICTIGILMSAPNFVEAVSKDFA

[2] = target: Neuronal acetylcholine receptor; alpha3/beta4 (Rattus norvegicus) (UniProt P04757+P12392); assay: Agonist activity at rat alpha3beta4 nAChR expressed in Xenopus laevis oocytes assessed as stimulation of acetylcholine-induced current at 100 uM by two-electrode voltage clamp electrophysiological analysis relative to acetylcholine; type: cell-based
In short: (§1)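 Rat receptors expressed in Xenopus oocytes, two-electrode voltage clamp. Current evoked by 100 µM test compound was compared with the mean of three preceding ACh applications. The response was expressed as a percentage of the maximal ACh response.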

Mus musculus [3] = assay: Antinociceptive activity in sc dosed mouse by hot plate test; type: functional
Mus musculus [4] = assay: Effect on spontaneous activity in sc dosed mouse after 5 mins; type: functional
[5] = target: Neuronal acetylcholine receptor subunit alpha-7 (Rattus norvegicus) (UniProt Q05941); assay: Agonist activity at rat alpha7 nAChR expressed in Xenopus laevis oocytes assessed as stimulation of acetylcholine-induced current at 100 uM by two-electrode voltage clamp electrophysiological analysis relative to acetylcholine; type: cell-based; in short: as §1
Mus musculus [6] = assay: Antinociceptive activity in sc dosed mouse after 5 mins by tail flick test; type: functional
[7] = target: T1, Neuronal acetylcholine receptor; alpha4/beta2 (Rattus norvegicus) (UniProt P09483+P12390); assay: Agonist activity at rat alpha4beta2 nAChR expressed in Xenopus laevis oocytes assessed as stimulation of acetylcholine-induced current at 100 uM by two-electrode voltage clamp electrophysiological analysis relative to acetylcholine; type: cell-based; in short: as §1
Mus musculus [8] = assay: Antinociceptive activity in mouse at 10 mg/kg, sc after 5 mins by tail flick test relative to control; type: functional; conditions: route subcutaneous
Rattus norvegicus = species on record: Rattus norvegicus; assay: Selectivity ratio of IC50 for rat alpha7 nAChR to IC50 for rat alpha4beta2 nAChR
Mus musculus [9] = assay: Effect on hypothermia in sc dosed mouse after 30 mins; type: functional; conditions: 0.5 h
Mus musculus [10] = assay: Inhibition of nicotine-induced antinociception in mouse at 100 ug/kg, sc after 5 mins by hot plate test relative to control; type: functional
Mus musculus [11] = assay: Inhibition of nicotine-induced antinociception in mouse at 10000 ug/kg, sc after 5 mins by hot plate test relative to control; type: functional
Mus musculus [12] = assay: Inhibition of nicotine-induced antinociception in mouse at 100 ug/kg, sc after 5 mins by tail flick test relative to control; type: functional
Mus musculus [13] = assay: Antinociceptive activity in mouse at 10 mg/kg, sc by hot plate test relative to control; type: functional; conditions: route subcutaneous
Mus musculus [14] = assay: Inhibition of nicotine-induced antinociception in mouse at 1000 ug/kg, sc after 5 mins by hot plate test relative to control; type: functional
[15] = target: Neuronal acetylcholine receptor; alpha3/beta4 (Rattus norvegicus, UniProt P04757+P12392); assay: Agonist activity at rat alpha3beta4 nAChR expressed in Xenopus laevis oocytes assessed as stimulation of acetylcholine-induced current by two-electrode voltage clamp electrophysiological analysis; type: cell-based
Sequence of Neuronal acetylcholine receptor; alpha3/beta4 (P04757 whole entry): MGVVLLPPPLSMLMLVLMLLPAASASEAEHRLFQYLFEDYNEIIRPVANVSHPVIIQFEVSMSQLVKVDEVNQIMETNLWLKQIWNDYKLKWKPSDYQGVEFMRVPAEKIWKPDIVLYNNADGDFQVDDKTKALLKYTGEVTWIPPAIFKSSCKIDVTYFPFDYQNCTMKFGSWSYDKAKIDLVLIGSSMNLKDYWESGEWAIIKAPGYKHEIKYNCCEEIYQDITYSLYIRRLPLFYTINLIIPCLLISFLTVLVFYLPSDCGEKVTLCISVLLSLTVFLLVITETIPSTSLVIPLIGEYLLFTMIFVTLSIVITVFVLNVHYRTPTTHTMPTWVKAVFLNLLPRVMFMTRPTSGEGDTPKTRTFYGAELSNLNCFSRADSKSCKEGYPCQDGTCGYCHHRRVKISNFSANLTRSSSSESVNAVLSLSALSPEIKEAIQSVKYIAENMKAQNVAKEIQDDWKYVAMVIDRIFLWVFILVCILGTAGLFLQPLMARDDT
Sequence of Neuronal acetylcholine receptor; alpha3/beta4 (P12392 whole entry): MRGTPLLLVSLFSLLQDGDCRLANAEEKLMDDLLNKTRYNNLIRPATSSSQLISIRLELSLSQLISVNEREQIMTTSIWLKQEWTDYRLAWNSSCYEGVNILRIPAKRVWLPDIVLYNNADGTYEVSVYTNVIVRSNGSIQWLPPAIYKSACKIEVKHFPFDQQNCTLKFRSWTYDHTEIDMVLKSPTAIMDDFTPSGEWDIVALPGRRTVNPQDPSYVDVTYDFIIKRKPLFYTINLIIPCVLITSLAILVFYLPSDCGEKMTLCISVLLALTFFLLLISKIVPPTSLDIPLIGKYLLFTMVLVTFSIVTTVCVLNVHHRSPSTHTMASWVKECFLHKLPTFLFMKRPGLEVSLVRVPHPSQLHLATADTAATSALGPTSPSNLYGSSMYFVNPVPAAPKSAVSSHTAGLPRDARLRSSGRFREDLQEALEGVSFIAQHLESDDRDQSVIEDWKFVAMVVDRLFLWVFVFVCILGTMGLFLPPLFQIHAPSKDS

Mus musculus [16] = assay: Inhibition of nicotine-induced antinociception in sc dosed mouse after 5 mins by tail flick test; type: functional
[17] = target: T1, Neuronal acetylcholine receptor; alpha4/beta2 (Rattus norvegicus); assay: Antagonist activity at rat alpha4beta2 nAChR expressed in Xenopus laevis oocytes assessed as inhibition of acetylcholine-induced current at 100 uM by two-electrode voltage clamp electrophysiological analysis relative to acetylcholine; type: cell-based
Mus musculus [18] = assay: Inhibition of nicotine-induced antinociception in sc dosed mouse after 5 mins by hot plate test; type: functional
[19] = target: Neuronal acetylcholine receptor; alpha4/beta2 (Rattus norvegicus, UniProt P09483+P12390); assay: Antagonist activity at rat alpha4beta2 nAChR expressed in Xenopus laevis oocytes assessed as inhibition of acetylcholine-induced current by two-electrode voltage clamp electrophysiological analysis; type: cell-based
Sequence of Neuronal acetylcholine receptor; alpha4/beta2 (P09483 whole entry): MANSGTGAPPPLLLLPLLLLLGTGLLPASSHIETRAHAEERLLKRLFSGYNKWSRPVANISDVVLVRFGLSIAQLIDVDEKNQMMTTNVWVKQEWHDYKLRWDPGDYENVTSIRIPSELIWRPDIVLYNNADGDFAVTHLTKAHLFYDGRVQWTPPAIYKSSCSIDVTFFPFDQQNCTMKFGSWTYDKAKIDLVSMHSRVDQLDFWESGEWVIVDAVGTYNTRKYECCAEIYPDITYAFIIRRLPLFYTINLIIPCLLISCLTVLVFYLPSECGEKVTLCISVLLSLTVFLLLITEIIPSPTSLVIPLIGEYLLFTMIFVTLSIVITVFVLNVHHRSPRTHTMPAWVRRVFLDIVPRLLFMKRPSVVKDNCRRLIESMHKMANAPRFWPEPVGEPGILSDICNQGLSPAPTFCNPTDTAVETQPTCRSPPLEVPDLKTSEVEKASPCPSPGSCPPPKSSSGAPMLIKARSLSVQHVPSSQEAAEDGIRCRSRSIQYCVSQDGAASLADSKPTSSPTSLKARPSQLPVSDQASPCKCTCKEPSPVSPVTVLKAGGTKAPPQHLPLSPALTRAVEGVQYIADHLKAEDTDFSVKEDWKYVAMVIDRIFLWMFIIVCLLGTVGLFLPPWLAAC
Sequence of Neuronal acetylcholine receptor; alpha4/beta2 (P12390 whole entry): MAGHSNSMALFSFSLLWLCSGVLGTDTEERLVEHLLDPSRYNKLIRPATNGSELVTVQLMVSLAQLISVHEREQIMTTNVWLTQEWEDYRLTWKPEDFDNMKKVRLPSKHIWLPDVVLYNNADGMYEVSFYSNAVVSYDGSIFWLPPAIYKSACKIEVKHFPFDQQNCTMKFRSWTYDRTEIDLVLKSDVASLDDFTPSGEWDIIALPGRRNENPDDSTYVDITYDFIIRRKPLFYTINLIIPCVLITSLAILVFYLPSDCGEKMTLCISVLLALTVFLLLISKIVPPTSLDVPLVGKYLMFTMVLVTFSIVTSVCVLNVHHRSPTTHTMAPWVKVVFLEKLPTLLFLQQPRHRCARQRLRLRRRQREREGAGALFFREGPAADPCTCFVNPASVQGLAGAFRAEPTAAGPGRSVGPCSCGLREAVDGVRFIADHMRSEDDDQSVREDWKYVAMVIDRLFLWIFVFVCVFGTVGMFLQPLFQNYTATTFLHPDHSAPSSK
In short: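 Two-electrode voltage clamp on rat α4β2, α3β4 or α7 nAChRs expressed in Xenopus oocytes. Compounds were tested across a concentration range to build concentration-inhibition curves. Data were fitted to I = Imax/[1+(IC50/X)^n] to derive IC50 and Hill coefficient.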

Question: How did the Imax [1] turn out when `Nc1ccc(-c2cc([C@H]3C[C@H]4CC[C@H]3N4)cnc2F)cn1` (racemic) was run?
Answer: 50%

Question: What does the source list for `Clc1ccc(C2CC3CCC2N3)cn1` (centres undefined) [EPIBATIDINE]?
Answer: Emax [2]: 97%; ED50 (Mus musculus [3]): 0.004 mg/kg; ED50 (Mus musculus [4]): 0.001 mg/kg; Emax [5]: 150%; ED50 (Mus musculus [6]): 0.006 mg/kg; Emax [7]: 131%

Question: Which results are given for `O=[N+]([O-])c1ccc(-c2cc([C@H]3C[C@H]4CC[C@H]3N4)cnc2F)cc1` (racemic)?
Answer: ED50 (Mus musculus [4]): 0.22 mg/kg; Activity (Mus musculus [8]): 5%; Ratio IC50 (Rattus norvegicus): 10; ED50 (Mus musculus [9]): 0.21 mg/kg

Question: `COc1ccc(-c2cc([C@H]3C[C@H]4CC[C@H]3N4)cnc2F)cn1` (racemic) was tested. Which inhibition in vivo at 0.1 mg/kg (Mus musculus [10]) did it give?
Answer: 0%

Question: Which inhibition in vivo at 10 mg/kg (Mus musculus [11]) does the source give for `COc1cc(-c2cc([C@H]3C[C@H]4CC[C@H]3N4)cnc2F)ccn1` (racemic) here?
Answer: 40%

Question: How did the Emax [5] turn out when `Nc1cc(-c2cc([C@H]3C[C@H]4CC[C@H]3N4)cnc2F)ccn1` (racemic) was run?
Answer: 10%

Question: With `Fc1ccc(-c2cc([C@H]3C[C@H]4CC[C@H]3N4)cnc2F)cn1` (racemic) as the compound, how does the Emax [2] read?
Answer: 9%

Question: What about the inhibition in vivo at 0.1 mg/kg (Mus musculus [10]) of the same compound?
Answer: 1%

Question: And the inhibition in vivo at 0.1 mg/kg (Mus musculus [12])?
Answer: 1%

Question: Which results are given for `CN1CCC[C@H]1c1cccnc1` [NICOTINE]?
Answer: Emax [2]: 37%; ED50 (Mus musculus [4]): 0.5 mg/kg; Emax [5]: 43%; Emax [7]: 40%; ED50 (Mus musculus [9]): 1 mg/kg

Question: Which ED50 (Mus musculus [4]) does the source give for `O=[N+]([O-])c1cccc(-c2cc(C3CC4CCC3N4)cnc2F)c1` (racemic) here?
Answer: 6.5 mg/kg

Question: What about the Activity (Mus musculus [8]) of the same compound?
Answer: 3%

Question: And the Activity (Mus musculus [13])?
Answer: 20%

Question: `Fc1ncc(C2CC3CCC2N3)cc1-c1cccnc1` (racemic) was tested. Which inhibition in vivo at 1 mg/kg (Mus musculus [14]) did it give?
Answer: 10%

Question: And the Emax [5]?
Answer: 7%

Question: What does the source list for `c1cnc2cc3c(cc2n1)[C@@H]1CNC[C@H]3C1` [VARENICLINE]?
Answer: Emax [2]: 66%; pEC50 [15]: 4.26; AD50 (Mus musculus [16]): 0.0002 mg/kg; Imax [17]: 38%; AD50 (Mus musculus [18]): 0.47 mg/kg; ED50 (Mus musculus [4]): 2.1 mg/kg; Activity (Mus musculus [8]): 11%; Emax [5]: 74%; Emax [7]: 13%; pIC50 [19]: 6.70; Activity (Mus musculus [13]): 10%; ED50 (Mus musculus [9]): 2.8 mg/kg
